pIC50: −log10 of the molar value. The source made the active and inactive calls. No cut-off for these calls is given here.
Experiments:
OST [1] = assay: Cytostatic activity against OST TK-/HSV1 TK+ cells at 0.038 uM; format: functional, cell-based; details: Homo sapiens
In short: (§1)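 OST TK- control cells and OST TK- cells expressing HSV-1 TK or VZV TK were cultured 5 days with graded compound concentrations. Cells were then trypsinized and counted on a Coulter counter. CC50 is the concentration in µM that reduces cell number by 50%.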

[2] = Inhibition of recombinant VZV TK assessed as [CH3-H3]dThd phosphorylation; parameters: species or system Human alphaherpesvirus 3
In short: (§2)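 Purified recombinant VZV TK (7.75 ng), HSV-1 TK (226 ng) or cytosolic TK-1 (455 ng). Buffer: 50 mM Tris-HCl pH 8.0, 2.5 mM MgCl2, 10 mM DTT, 2.5 mM ATP, 1.0 mg/mL BSA, 10 mM NaF, 1 µM [CH3-3H]dThd final. Incubated 30 min at 37 °C (linear range) with graded compound concentrations. Product caught on DE-81 disks, washed, scintillation-counted. IC50 is 50% inhibition of dThd phosphorylation.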

Thymidine kinase = target: T1, Thymidine kinase (Human alphaherpesvirus 1, UniProt Q9QNF7); assay: Inhibition of recombinant HSV-1 TK assessed as [CH3-H3]dThd phosphorylation; in short: as §2
T1 sequence (Q9QNF7 whole entry): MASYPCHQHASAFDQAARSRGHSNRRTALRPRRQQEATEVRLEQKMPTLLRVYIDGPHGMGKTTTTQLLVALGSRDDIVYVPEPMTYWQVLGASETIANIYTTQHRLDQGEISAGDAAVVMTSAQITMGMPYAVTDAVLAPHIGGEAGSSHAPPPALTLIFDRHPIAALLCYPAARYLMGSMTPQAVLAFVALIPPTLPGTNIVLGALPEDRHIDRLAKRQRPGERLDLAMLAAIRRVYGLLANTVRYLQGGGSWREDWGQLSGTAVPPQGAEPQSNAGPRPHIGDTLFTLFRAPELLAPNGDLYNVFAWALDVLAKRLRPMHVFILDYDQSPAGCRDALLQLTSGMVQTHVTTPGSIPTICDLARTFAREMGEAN

[3] = target: T2, Thymidine kinase, cytosolic (Homo sapiens, UniProt P04183); assay: Inhibition of recombinant cytosolic TK-1 assessed as [CH3-H3]dThd phosphorylation; in short: as §2
T2 sequence (P04183 whole entry): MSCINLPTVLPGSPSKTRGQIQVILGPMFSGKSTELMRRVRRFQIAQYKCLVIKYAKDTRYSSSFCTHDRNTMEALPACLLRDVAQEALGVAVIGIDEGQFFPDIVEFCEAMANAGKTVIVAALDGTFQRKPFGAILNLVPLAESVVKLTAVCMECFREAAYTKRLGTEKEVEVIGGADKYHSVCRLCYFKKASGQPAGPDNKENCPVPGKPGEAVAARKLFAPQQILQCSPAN

OST [4] = assay: Cytostatic activity against OST TK-/HSV1 TK+ cells at 1.8 uM; format: functional, cell-based; details: Homo sapiens, tested as the 18F-labelled form; in short: as §1
Lung [5] = assay: Biodistribution in lung of NMRI mouse assessed as standard uptake value after 2 mins; format: ADME, organism-based; details: in vivo
Heart [6] = assay: Biodistribution in heart of NMRI mouse assessed as standard uptake value after 2 mins; format: ADME, organism-based; details: in vivo
Brain [7] = assay: Biodistribution in brain of NMRI mouse assessed as standard uptake value after 2 mins; format: ADME, organism-based; details: in vivo
Blood [8] = assay: Biodistribution in blood of NMRI mouse assessed as standard uptake value after 2 mins; format: ADME, organism-based; details: in vivo
Kidney [9] = assay: Biodistribution in kidney of NMRI mouse assessed as standard uptake value after 60 mins; format: ADME, organism-based; details: in vivo, 1 h
Liver [10] = assay: Biodistribution in liver of NMRI mouse assessed as standard uptake value after 60 mins; format: ADME, organism-based; details: in vivo, 1 h
[11] = Biodistribution in spleen/pancreas of NMRI mouse assessed as standard uptake value after 60 mins; format: ADME, organism-based; details: in vivo, 1 h
Intestine [12] = assay: Biodistribution in intestine of NMRI mouse after 2 mins; format: ADME, organism-based; details: in vivo
In short: (§3)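 Male NMRI mice (30-40 g) under ketamine/xylazine i.p. anesthesia received 0.1 mL of HPLC-purified 18F tracer (0.1 mCi/mL) or 11C tracer (1 mCi/mL) in water for injection via tail vein. Killed by decapitation at 2 or 60 min (n = 3 per time). Blood, organs and carcass weighed and gamma-counted. %ID = organ cpm/total cpm recovered. Blood mass taken as 7% of body mass. Mean ± SD.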

Brain [13] = assay: Biodistribution in brain of NMRI mouse after 2 mins; format: ADME, organism-based; details: in vivo; in short: as §3
Blood [14] = assay: Biodistribution in blood of NMRI mouse after 2 mins; format: ADME, organism-based; details: in vivo; in short: as §3
[15] = Biodistribution in carcass of NMRI mouse after 2 mins; format: ADME, organism-based; details: in vivo; in short: as §3
[16] = Biodistribution in urine of NMRI mouse after 60 mins; format: ADME, organism-based; details: in vivo, 1 h; in short: as §3
Kidney [17] = assay: Biodistribution in kidney of NMRI mouse after 60 mins; format: ADME, organism-based; details: in vivo, 1 h; in short: as §3
Liver [18] = assay: Biodistribution in liver of NMRI mouse after 60 mins; format: ADME, organism-based; details: in vivo, 1 h; in short: as §3
[19] = Biodistribution in spleen/pancreas of NMRI mouse after 60 mins; format: ADME, organism-based; details: in vivo, 1 h; in short: as §3
Lung [20] = assay: Biodistribution in lung of NMRI mouse after 60 mins; format: ADME, organism-based; details: in vivo, 1 h; in short: as §3
Heart [21] = assay: Biodistribution in heart of NMRI mouse after 60 mins; format: ADME, organism-based; details: in vivo, 1 h; in short: as §3
Intestine [22] = assay: Biodistribution in intestine of NMRI mouse after 60 mins; format: ADME, organism-based; details: in vivo, 1 h; in short: as §3
Brain [23] = assay: Biodistribution in brain of NMRI mouse after 60 mins; format: ADME, organism-based; details: in vivo, 1 h; in short: as §3
Blood [24] = assay: Biodistribution in blood of NMRI mouse after 60 mins; format: ADME, organism-based; details: in vivo, 1 h; in short: as §3
[25] = Biodistribution in carcass of NMRI mouse after 60 mins; format: ADME, organism-based; details: in vivo, 1 h; in short: as §3
Kidney [26] = assay: Biodistribution in kidney of NMRI mouse assessed as standard uptake value after 2 mins; format: ADME, organism-based; details: in vivo
Liver [27] = assay: Biodistribution in liver of NMRI mouse assessed as standard uptake value after 2 mins; format: ADME, organism-based; details: in vivo
[28] = Biodistribution in spleen/pancreas of NMRI mouse assessed as standard uptake value after 2 mins; format: ADME, organism-based; details: in vivo
Lung [29] = assay: Biodistribution in lung of NMRI mouse assessed as standard uptake value after 60 mins; format: ADME, organism-based; details: in vivo, 1 h
Heart [30] = assay: Biodistribution in heart of NMRI mouse assessed as standard uptake value after 60 mins; format: ADME, organism-based; details: in vivo, 1 h
Brain [31] = assay: Biodistribution in brain of NMRI mouse assessed as standard uptake value after 60 mins; format: ADME, organism-based; details: in vivo, 1 h
Blood [32] = assay: Biodistribution in blood of NMRI mouse assessed as standard uptake value after 60 mins; format: ADME, organism-based; details: in vivo, 1 h
[33] = Partition coefficient, log P at pH 7.4; format: physicochemical; details: octanol/water
In short: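 HPLC-purified radiotracer partitioned between 1-octanol and 0.025 M phosphate buffer pH 7.4. Vortexed 2 min at room temperature, centrifuged 5 min, aliquots of both phases gamma-counted. P = octanol cpm/buffer cpm after density and mass correction; n = 6.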

[34] = Drug uptake in human 293T cells transduced with VZV-tk gene after 3 hrs; format: ADME, cell-based; details: hek-293t
In short: (§4)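 Lentivirally transduced 293T cells (VZV-tk or LacZ control) plated in triplicate at 200 000 cells/well. After 24 h, 0.25 mL fresh medium with 5 µCi of the 18F tracer (3 h) or 30 µCi of the 11C tracer (1 h) added; 37 °C, 5% CO2. Cells washed thrice with ice-cold PBS, lysed, gamma-counted. Uptake given as % total radioactivity per mg protein (Bio-Rad assay); n = 3, unpaired two-sided t-test.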

[35] = Ratio of drug uptake in LV-VZVTK-1-P transduced cells to LV-LacZ-I-P transduced 293T cells after 3 hrs; format: ADME, cell-based; details: human
In short: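 Lentivirally transduced human embryonic kidney 293T cells (VZV-tk vs LacZ control), plated in triplicate at 200 000 cells/well. After 24 h, fresh medium with HPLC-purified [18F] tracer (5 µCi/well), 3 h at 37 °C, 5% CO2. Cells washed three times with ice-cold PBS and lysed. Lysate counted in a gamma counter. Uptake given as % total radioactivity per mg protein (Bio-Rad assay). Ratio is VZV-tk/LacZ; n=3, unpaired Student t-test.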

[36] = Drug uptake in human 293T cells transduced with LacZ gene after 3 hrs; format: ADME, cell-based; details: hek-293t; in short: as §4
[37] = Biodistribution in urine of NMRI mouse after 2 mins; format: ADME, organism-based; details: in vivo; in short: as §3
Kidney [38] = assay: Biodistribution in kidney of NMRI mouse after 2 mins; format: ADME, organism-based; details: in vivo; in short: as §3
Liver [39] = assay: Biodistribution in liver of NMRI mouse after 2 mins; format: ADME, organism-based; details: in vivo; in short: as §3
[40] = Biodistribution in spleen/pancreas of NMRI mouse after 2 mins; format: ADME, organism-based; details: in vivo; in short: as §3
Lung [41] = assay: Biodistribution in lung of NMRI mouse after 2 mins; format: ADME, organism-based; details: in vivo; in short: as §3
Heart [42] = assay: Biodistribution in heart of NMRI mouse after 2 mins; format: ADME, organism-based; details: in vivo; in short: as §3
OST [43] = assay: Cytotoxicity against OST cells expressing VZV TK; format: cell-based; details: human; in short: as §1
OST [44] = assay: Cytotoxicity against OST cells expressing HSV1 TK; format: cell-based; details: human; in short: as §1

Nc1nc(O)c2ncn(CCC(CO)CO)c2n1 [PENCICLOVIR]
Activity (OST [1]): Active
pIC50 [2]: < 4.30

O=c1nc2oc(-c3ccc(F)cc3)cc2cn1[C@H]1C[C@H](O)[C@@H](CO)O1
pIC50 [2]: 6.74
pIC50 (Thymidine kinase): < 3.30
pIC50 [3]: < 3.30

Nc1nc(=O)c2ncn(CCC(CO)CF)c2[nH]1 (stereo not given)
Activity (OST [4]): Active
pIC50 [2]: < 4.30

O=c1nc2oc(-c3cccc(OCC[18F])c3)cc2cn1[C@H]1C[C@H](O)[C@@H](CO)O1
Drug uptake (Lung [5]): 1.1
Drug uptake (Heart [6]): 0.6
Drug uptake (Brain [7]): 0.1
Drug uptake (Blood [8]): 0.9
Drug uptake (Kidney [9]): 0.7
Drug uptake (Liver [10]): 0.7
Drug uptake [11]: 0.1
Drug uptake (Intestine [12]): 20.7 %ID
Drug uptake (Brain [13]): 0 %ID
Drug uptake (Blood [14]): 6.2 %ID
Drug uptake [15]: 27.2 %ID
Drug uptake [16]: 29.5 %ID
Drug uptake (Kidney [17]): 1.2 %ID
Drug uptake (Liver [18]): 4.4 %ID
Drug uptake [19]: 0.1 %ID
Drug uptake (Lung [20]): 0.1 %ID
Drug uptake (Heart [21]): 0 %ID
Drug uptake (Intestine [22]): 60.5 %ID
Drug uptake (Brain [23]): 0 %ID
Drug uptake (Blood [24]): 0.4 %ID
Drug uptake [25]: 3.8 %ID
Drug uptake (Kidney [26]): 9
Drug uptake (Liver [27]): 3.9
Drug uptake [28]: 1.4
Drug uptake (Lung [29]): 0
Drug uptake (Heart [30]): 0
Drug uptake (Brain [31]): 0
Drug uptake (Blood [32]): 0.1
logD [33]: 1.24
Drug uptake [34]: 2.29%
uptake ratio at 3 h [35]: 4.5
Drug uptake [36]: 0.6%
Drug uptake [37]: 5.7 %ID
Drug uptake (Kidney [38]): 15.5 %ID
Drug uptake (Liver [39]): 24.4 %ID
Drug uptake [40]: 1.3 %ID
Drug uptake (Lung [41]): 0.9 %ID
Drug uptake (Heart [42]): 0.3 %ID

O=c1nc2oc(-c3cccc(OCCF)c3)cc2cn1[C@H]1C[C@H](O)[C@@H](CO)O1
pIC50 [2]: 4.28
pIC50 (Thymidine kinase): < 3.30
pIC50 [3]: < 3.30
Activity (OST [43]): Not Active
Activity (OST [44]): Not Active

From ChEMBL document CHEMBL1142866, “Synthesis and preliminary evaluation of 18F- or 11C-labeled bicyclic nucleoside analogues as potential probes for imaging varicella-zoster virus thymidine kinase gene expression using positron emission tomography” (J Med Chem, 2007)
